The record followed here is ChEMBL document CHEMBL1122671, “Anticonvulsant activity of some 4-aminobenzamides” (J Med Chem, 1984).

Series [1] concerns Mus musculus. Description: Anticonvulsant activity against scMet (subcutaneous metrazole) induced seizure in mice at 30 min; ++ = Activity at 300 mg/kg. In kind it is functional, organism-based. Also noted: dose 300 mg/kg.
Series [2] concerns Mus musculus. As to the kind of experiment: Anticonvulsant activity against scMet (subcutaneous metrazole) induced seizure in mice at 4 hr; + = Activity at 600 mg/kg. The format is functional, organism-based. Also noted: dose 600 mg/kg.
Series [3] has as its system Mus musculus. As to the kind of experiment: Anticonvulsant activity against MES (maximal electroshock) induced seizure in mice at 4 hr; ++ = Activity at 300 mg/kg. The format is functional, organism-based. The arrangement: dose 300 mg/kg. In short, it runs like this:
(§1)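 Male Carworth Farms number-one mice received the compound ip in 30% polyethylene glycol 400. Doses were 30, 100 and 300 mg/kg, with 600 mg/kg in some cases. Maximal electroshock seizure protection was scored at 30 min and 4 h after dosing. Activity is coded by the lowest effective dose.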

The test system of series [4] is Mus musculus. Description: Anticonvulsant activity against MES (maximal electroshock) induced seizure in mice at 30 min; ++ = Activity at 300 mg/kg. In kind it is functional, organism-based. The arrangement: dose 300 mg/kg. In short, it runs like this:
as §1

Series [5] concerns Mus musculus. Description: Evaluated for toxicity by using rotarod test at in mice 30 min; + = Activity at 600 mg/kg. In kind it is organism-based. Also noted: dose 600 mg/kg. As to conditions: in vivo, 0.5 h. The procedure, abridged: (§2)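 Neurotoxicity in male Carworth Farms number-one mice dosed ip in 30% PEG 400 at 30, 100, 300 and sometimes 600 mg/kg, tested 30 min or 4 h later. Mice placed on a 1-in. knurled rod rotating at 6 rpm; toxicity means failure to stay on the rod for 1 min. Scored by the lowest toxic dose; footnotes record loss of righting reflex or lethality.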

Series [6] relates to Mus musculus. As to the kind of experiment: Evaluated for toxicity by using rotarod test in mice at 4 hr; + = Activity at 600 mg/kg. The format is organism-based. Also noted: dose 600 mg/kg. As to conditions: in vivo. In short, it runs like this: as §2
In series [7] the test system is Mus musculus. As to the kind of experiment: Anticonvulsant activity against MES (maximal electroshock) induced seizure in mice at 4 hr; f = No activity at 100 mg/kg. The format is functional, organism-based. The arrangement: dose 100 mg/kg. The procedure, abridged: as §1
The subject of series [8] is Mus musculus. As to the kind of experiment: Anticonvulsant activity against scMet (subcutaneous metrazole) induced seizure in mice at 30 min; f = No activity at 100 mg/kg. The format is functional, organism-based. Also noted: dose 100 mg/kg.
Series [9] relates to Mus musculus. As to the kind of experiment: Anticonvulsant activity against scMet (subcutaneous metrazole) induced seizure in mice at 4 hr; f = No activity at 100 mg/kg. The format is functional, organism-based. Also noted: dose 100 mg/kg.
The test system of series [10] is Mus musculus. As to the kind of experiment: Anticonvulsant activity against MES (maximal electroshock) induced seizure in mice at 30 min; +++ = activity at 100 mg/kg. In kind it is functional, organism-based. Also noted: dose 100 mg/kg. In short, it runs like this:
as §1

Series [11] deals with Mus musculus. Description: Evaluated for toxicity by using rotarod test at in mice 30 min; +++ = activity at 100 mg/kg *-LD50 less than 300 mg/kg. In kind it is organism-based. As to conditions: in vivo, 0.5 h. In short, it runs like this:
as §2

For series [12], the system named is Mus musculus. Description: Evaluated for toxicity by using rotarod test in mice at 4 hr; f = No activity at 100 mg/kg. In kind it is organism-based. Also noted: dose 100 mg/kg. As to conditions: in vivo. The procedure, abridged:
as §2

Series [13] relates to Mus musculus. Description: Anticonvulsant activity against MES (maximal electroshock) induced seizure in mice at 4 hr; f = No activity at 100 mg/kg. In kind it is functional, organism-based. The arrangement: dose 100 mg/kg. The procedure, abridged:
as §1

In series [14] the test system is Mus musculus. Description: Anticonvulsant activity against scMet (subcutaneous metrazole) induced seizure in mice at 30 min; +++ = Indicates activity at 100 mg/kg. The format is functional, organism-based. Also noted: dose 100 mg/kg.
Series [15] concerns Mus musculus. Description: Anticonvulsant activity against scMet (subcutaneous metrazole) induced seizure in mice at 4 hr; f = No activity at 100 mg/kg. In kind it is functional, organism-based. The arrangement: dose 100 mg/kg.
The test system of series [16] is Mus musculus. Description: Anticonvulsant activity against MES (maximal electroshock) induced seizure in mice at 30 min; +++ = Activity at 100 mg/kg. The format is functional, organism-based. The arrangement: dose 100 mg/kg. The procedure, abridged: as §1
Series [17] concerns Mus musculus. Description: Evaluated for toxicity by using rotarod test at in mice 30 min; +++ = Indicates activity at 100 mg/kg. As to conditions: in vivo, 0.5 h. Also noted: dose 100 mg/kg. In kind it is organism-based. The procedure, abridged:
as §2

Series [18] relates to Mus musculus. As to the kind of experiment: Evaluated for toxicity by using rotarod test in mice at 4 hr; f = No activity at 100 mg/kg. Also noted: dose 100 mg/kg. The format is organism-based. Particulars: in vivo. In short, it runs like this:
as §2

A short description of series [19]: Evaluation of neurologic deficit by rotarod procedure in mice. In kind it is ADME, organism-based. Particulars: mouse, in vivo. The procedure, abridged: (§3)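 Male Carworth Farms number-one mice were dosed ip (30% PEG 400 vehicle) and placed on a 1-in. knurled plastic rod rotating at 6 rpm. Neurotoxicity meant failure to stay on the rod for 1 min. TD50 was determined graphically.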

Series [20] in a line: Protective index (PI) which is defined as the ratio of TD50 to the ED50 (MES). In kind it is functional. In short, it runs like this: (§4)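 Both values come from ip dosing in 30% PEG 400 to male Carworth Farms number-one mice and were derived by the graphical method.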
Series [21] is described as follows: Protective index (PI) which is defined as the ratio of TD50 to the ED50 (ScMet). In kind it is functional. In short, it runs like this:
as §4

Series [22] concerns Mus musculus. As to the kind of experiment: Anticonvulsant activity against scMet (subcutaneous metrazole) induced seizure in mice at 30 min; +++ = Activity at 100 mg/kg. In kind it is functional, organism-based. Also noted: dose 100 mg/kg.
Series [23] concerns Mus musculus. Description: Anticonvulsant activity against MES (maximal electroshock) induced seizure in mice at 4 hr; +++ = Activity at 100 mg/kg. Also noted: dose 100 mg/kg. The format is functional, organism-based. In short, it runs like this: as §1
Series [24] has as its system Mus musculus. As to the kind of experiment: Anticonvulsant activity against scMet (subcutaneous metrazole) induced seizure in mice at 4 hr; - indicates no activity at 600 mg/kg. In kind it is functional, organism-based. Also noted: dose 600 mg/kg. The procedure, abridged: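 Male Carworth Farms number-one mice dosed ip (30% PEG 400) at 30, 100, 300 and in some cases 600 mg/kg. Pentylenetetrazole 85 mg/kg given sc as a 0.5% solution in the posterior midline, at 30 min or 4 h. Protection means no clonic spasm of at least 5 s within 30 min. Scored by the lowest protective dose.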

Series [25] relates to Mus musculus. As to the kind of experiment: Evaluated for toxicity by using rotarod test at in mice 30 min; ++ indicates activity at 300 mg/kg. The format is organism-based. The arrangement: dose 300 mg/kg. As to conditions: in vivo, 0.5 h. In short, it runs like this:
as §2

Series [26] concerns Mus musculus. Description: Evaluated for toxicity by using rotarod test in mice at 4 hr; + indicates activity at 600 mg/kg. In kind it is organism-based. Also noted: dose 600 mg/kg. Particulars: in vivo. The procedure, abridged: as §2
Series [27] is described as follows: Evaluation of neurologic deficit by rotarod procedure in mice. The format is ADME, organism-based. Particulars: mouse, in vivo. The procedure, abridged:
as §3

Series [28] deals with Mus musculus. Description: Anticonvulsant activity against MES (maximal electroshock) induced seizure in mice at 4 hr; Activity at 300 mg/kg. The format is functional, organism-based. Also noted: dose 300 mg/kg. In short, it runs like this:
as §1

Series [29] has as its system Mus musculus. Description: Anticonvulsant activity against scMet (subcutaneous metrazole) induced seizure in mice at 30 min; ++ indicates activity at 300 mg/kg. The format is functional, organism-based. Also noted: dose 300 mg/kg.
The test system of series [30] is Mus musculus. Description: Anticonvulsant activity against scMet (subcutaneous metrazole) induced seizure in mice at 4 hr; ++ indicates activity at 300 mg/kg. The format is functional, organism-based. Also noted: dose 300 mg/kg.
Series [31] concerns Mus musculus. As to the kind of experiment: Anticonvulsant activity against MES (maximal electroshock) induced seizure in mice at 30 min; + indicates activity at 600 mg/kg. The arrangement: dose 600 mg/kg. In kind it is functional, organism-based. The procedure, abridged: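 Male Carworth Farms number-one mice; compounds in 30% polyethylene glycol 400, given ip at 30, 100 and 300 mg/kg, some also at 600 mg/kg. Maximal electroshock challenge at 30 min or 4 h after dosing. Scored by the lowest dose giving protection (++++ 30, +++ 100, ++ 300, + 600 mg/kg; - none at 600).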

In series [32] the test system is Mus musculus. As to the kind of experiment: Evaluated for toxicity by using rotarod test in mice at 4 hr; ++ indicates activity at 300 mg/kg. Particulars: in vivo. In kind it is organism-based. The arrangement: dose 300 mg/kg. In short, it runs like this:
as §2

As for `Nc1ccc(C(=O)NCCc2ccccc2)cc1`, the Activity entry with Mus musculus [1], in the series on Mus musculus [2], in the series with Mus musculus [3] and in the series with Mus musculus [4] was “Activity at 300 mg/kg” each time. Also, the Toxicity result in the series on Mus musculus [5] and in the series on Mus musculus [6] was “Activity at 600 mg/kg” in each case.
For `CCCCCCNC(=O)c1ccc(N)cc1`, the Activity result in the series with Mus musculus [7] is “No activity”; in the series with Mus musculus [8] it was “No activity”; with Mus musculus [9] it was “No activity”; with Mus musculus [10] it was “activity at 100 mg/kg”. Besides, the values for the Toxicity entry with Mus musculus [11] and with Mus musculus [12] were “activity at 100 mg/kg *-LD50 < 300 mg/kg” and “No activity”, respectively.
On to `CCCCCNC(=O)c1ccc(N)cc1`, for which the Activity entry in the series on Mus musculus [13] is “No activity”; with Mus musculus [14], “Activity at 100 mg/kg”; with Mus musculus [15], “No activity”; in the series with Mus musculus [16], “Activity at 100 mg/kg”. Further, the Toxicity entry with Mus musculus [17] is reported as “activity at 100 mg/kg”; in the series on Mus musculus [18], “No activity”. The TD50 in [19] worked out at 68.5 mg/kg. The PI in [20] was found to be 1.6; in series [21], 1.2.
With `Nc1ccc(C(=O)NC2CCCCC2)cc1`, the Activity result was “Activity at 100 mg/kg” in the series on Mus musculus [22], “Activity at 100 mg/kg” in the series with Mus musculus [23], “Activity at 100 mg/kg” in the series with Mus musculus [16] and “Not toxic” in the series with Mus musculus [24]. The Toxicity result in the series with Mus musculus [25] and with Mus musculus [26] was “activity at 300 mg/kg” throughout. Further, the TD50 in series [27] is 189 mg/kg. Besides, the PI in series [20] came to 2.8; in series [21] it was 1.5.
In the case of `CC(CNC(=O)c1ccc(N)cc1)c1ccccc1` (stereo unspecified), the Activity result in the series with Mus musculus [28], with Mus musculus [29], in the series on Mus musculus [30] and in the series with Mus musculus [31] was “activity at 300 mg/kg” throughout. In addition, the Toxicity result in the series with Mus musculus [25] and in the series with Mus musculus [32] was “activity at 300 mg/kg” in each case.
